# Calls of active or inactive are those of the source. The rule behind the calls is not given here.
# Columns and labels:
# [1] = Inhibition of Streptococcus pneumoniae MurF
# Escherichia coli [2] = assay: Antimicrobial activity against Escherichia coli AB734 by broth microdilution method; type: functional, organism-based
# Method in brief: (§1)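 Broth microdilution MIC per CLSI guidelines in Mueller-Hinton broth. E. coli 1411 and AB734 were also tested with added polymyxin B nonapeptide to permeabilise the outer membrane.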
# Staphylococcus aureus [3] = assay: Antimicrobial activity against Staphylococcus aureus SH1000 by broth microdilution method; type: functional, organism-based
# Method in brief: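 MIC by broth microdilution in Mueller-Hinton broth following CLSI guidelines.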
# Escherichia coli [4] = assay: Antimicrobial activity against Escherichia coli 1411 by broth microdilution method; type: functional, organism-based; method in brief: as §1
# Staphylococcus aureus [5] = assay: Inhibition of Staphylococcus aureus MurF using D-Ala-D-Ala/UMtri-L-Lys as substrate assessed as residual activity at 100 uM after 15 mins by Malachite green method
# Method in brief: (§2)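 S. aureus MurF, purified, assayed in 50 mM Hepes pH 8.0 with 20 mM MgCl2 and 0.005% Triton X-114, with D-Ala-D-Ala, UMtri-L-Lys and ATP. Compound was in DMSO (5% v/v final). After 15 min at 37 °C, Biomol reagent was added and A650 was read 5 min later. Duplicates were run. Residual activity was relative to 5% DMSO controls. IC50 was read as 50% residual activity across seven concentrations.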
# Streptococcus pneumoniae [6] = assay: Antimicrobial activity against Streptococcus pneumoniae R6 by broth microdilution method; type: functional
# Method in brief: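 MIC by CLSI broth microdilution in Mueller-Hinton broth supplemented with 5% (v/v) lysed horse blood.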
# Escherichia coli [7] = assay: Inhibition of Escherichia coli MurF using D-Ala-D-Ala/UMtri-mDAP as substrate assessed as residual activity at 100 uM after 15 mins by Malachite green method
# Method in brief: (§3)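 Purified E. coli MurF in 50 mM Hepes pH 8.0, 50 mM MgCl2, 0.005% Triton X-114, with D-Ala-D-Ala, UMtri-mDAP and ATP. Compound was added in DMSO (final 5% v/v). Mixtures were incubated 15 min at 37 °C, quenched with Biomol reagent, and absorbance was read at 650 nm after 5 min. Runs were in duplicate. Residual activity was taken versus DMSO-only controls. IC50 came from residual activity at seven concentrations.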
# Streptococcus pneumoniae [8] = assay: Inhibition of Streptococcus pneumoniae MurF using D-Ala-D-Ala/UMtri-L-Lys as substrate assessed as residual activity at 100 uM after 15 mins by Malachite green method
# Method in brief: (§4)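 Purified S. pneumoniae MurF in 50 mM Hepes pH 8.0, 50 mM MgCl2, 0.005% Triton X-114, with D-Ala-D-Ala, UMtri-L-Lys and ATP. Compound was added in DMSO (5% v/v final). Reactions ran 15 min at 37 °C, were stopped with Biomol malachite green reagent, and A650 was measured after 5 min. Runs were in duplicate. Residual activity was versus DMSO controls. IC50 was from seven concentrations.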
# [9] = Inhibition of Streptococcus pneumoniae MurF using D-Ala-D-Ala/UMtri-L-Lys as substrate after 15 mins by Malachite green method; method in brief: as §4
# [10] = Inhibition of Staphylococcus aureus MurF using D-Ala-D-Ala/UMtri-L-Lys as substrate after 15 mins by Malachite green method; method in brief: as §2
# [11] = Inhibition of Escherichia coli MurF using D-Ala-D-Ala/UMtri-mDAP as substrate after 15 mins by Malachite green method; method in brief: as §3
Compound,IC50 [1] [µM],Activity (Escherichia coli [2]),Activity (Staphylococcus aureus [3]),Activity (Escherichia coli [4]),Activity (Staphylococcus aureus [5]) [%],MIC (Streptococcus pneumoniae [6]) [µg/mL],Activity (Escherichia coli [7]) [%],Activity (Streptococcus pneumoniae [8]) [%],IC50 [9] [µM],IC50 [10] [µM],IC50 [11] [µM]
N#Cc1c(NC(=O)c2cc(S(=O)(=O)N3CCOCC3)c(Cl)cc2Cl)sc2c1CC[C@@H](c1ccc(O)cc1)C2,0.022,,,,,,,,,,
N#Cc1c(NC(=O)c2cc(S(=O)(=O)N3CCSCC3)c(Cl)cc2Cl)sc2c1CCCC2,,inactive,inactive,inactive,95,> 128,91,42,,,
N#Cc1c(NC(=O)c2cc(S(=O)(=O)N3CCOCC3)c(Cl)cc2Cl)sc2c1CCN(c1ccc([N+](=O)[O-])cc1)C2,,inactive,inactive,inactive,83,> 128,74,80,,,
N#Cc1c(NC(=O)c2cc(S(=O)(=O)N3CCOCC3)c(Cl)cc2Cl)sc2c1CCCC2,1,,,,107,64,100,,4,,
CCOC(=O)C1CCN(S(=O)(=O)c2cc(C(=O)Nc3sc4c(c3C#N)CCCC4)c(Cl)cc2Cl)CC1,,inactive,inactive,inactive,100,,95,100,,,
CCOC(=O)c1ccc(N2CCc3c(sc(NC(=O)c4cc(S(=O)(=O)N5CCOCC5)c(Cl)cc4Cl)c3C#N)C2)cc1,,inactive,inactive,inactive,79,> 128,98,80,,,
COc1ccc(CN2CCc3c(sc(NC(=O)c4cc(S(=O)(=O)N5CCOCC5)c(Cl)cc4Cl)c3C#N)C2)cc1OC,,inactive,inactive,inactive,,> 128,,,10.4,66.5,37
N#Cc1c(NC(=O)c2cc(S(=O)(=O)N3CCSC3)c(Cl)cc2Cl)sc2c1CCCC2,,inactive,inactive,inactive,85,> 128,104,66,,,
N#Cc1c(NC(=O)c2cc(S(=O)(=O)N3CCOCC3)c(Cl)cc2Cl)sc2c1CCN(Cc1ccc([N+](=O)[O-])cc1)C2,,inactive,inactive,inactive,,128,,,1.09,94,101
N#Cc1c(NC(=O)c2cc(S(=O)(=O)N3CCOCC3)c(Cl)cc2Cl)sc2c1CCN(Cc1cccc(O)c1)C2,,inactive,inactive,inactive,,16,,,0.42,91,81
COC(=O)c1ccc(CN2CCc3c(sc(NC(=O)c4cc(S(=O)(=O)N5CCOCC5)c(Cl)cc4Cl)c3C#N)C2)cc1,,inactive,inactive,inactive,,> 128,,,0.72,88,59
N#Cc1c(NC(=O)c2cc(S(=O)(=O)N3CCOCC3)c(Cl)cc2Cl)sc2c1CCN(Cc1ccc(F)cc1)C2,,inactive,inactive,inactive,,> 128,,,0.98,79,100
CC1CCN(S(=O)(=O)c2cc(C(=O)Nc3sc4c(c3C#N)CCCC4)c(Cl)cc2Cl)CC1,,inactive,inactive,inactive,80,,87,90,,,
N#Cc1ccc(N2CCc3c(sc(NC(=O)c4cc(S(=O)(=O)N5CCOCC5)c(Cl)cc4Cl)c3C#N)C2)cc1,,inactive,inactive,inactive,85,> 128,95,63,,,
CC(=O)Oc1ccc(CN2CCc3c(sc(NC(=O)c4cc(S(=O)(=O)N5CCOCC5)c(Cl)cc4Cl)c3C#N)C2)cc1OC(C)=O,,inactive,inactive,inactive,,> 128,,,3.03,89,88
N#Cc1c(NC(=O)c2cc(S(=O)(=O)N3CCNC(=O)C3)c(Cl)cc2Cl)sc2c1CCCC2,,inactive,inactive,inactive,95,,91,89,,,
N#Cc1cccc(CN2CCc3c(sc(NC(=O)c4cc(S(=O)(=O)N5CCOCC5)c(Cl)cc4Cl)c3C#N)C2)c1,,inactive,inactive,inactive,,> 128,,,1.17,90,99
N#Cc1c(NC(=O)c2cc(S(=O)(=O)N3CCOCC3)c(Cl)cc2Cl)sc2c1CCN(Cc1ccc(-c3nnn[nH]3)cc1)C2,,inactive,inactive,inactive,,> 128,,,0.3,120,55

# — ChEMBL document CHEMBL2406982, “Structure-activity relationships of new cyanothiophene inhibitors of the essential peptidoglycan biosynthesis enzyme MurF” (Eur J Med Chem, 2013)
